Activity calls are given as the source filed them. The calls are words filed in the database; no cut-off is given here.
How the values were obtained:
[1] = molecular target: Quadruplex DNA; assay: Binding affinity to mito 0.5-16 G4 DNA (unknown origin) assessed as dissociation constant measured upto 450 secs by surface plasmon resonance assay; type: nucleic-acid assay
Summary of the method: (§1)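 Surface plasmon resonance in buffer at 25 °C. Four G4-mtDNAs (Mito 78, Mito 55, Mito 29, Mito 0.5-16) and the hairpin HP19 served as substrates. Kd was derived from the sensorgrams.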

[2] = molecular target: DNA; assay: Binding affinity to HP19 DNA (non-G4 DNA) (unknown origin) assessed as dissociation constant measured upto 450 secs by surface plasmon resonance assay; type: nucleic-acid assay; summary of the method: as §1
[3] = system: HeLa; assay: Antiproliferative activity against human HeLa cells measured after 48 hrs by MTT assay; type: functional, cell-based
Summary of the method: (§2)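 Cells exposed to the ligands for 48 h. Viability was read by MTT, and the IC50 was derived from the response.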

[4] = system: PANC-1; assay: Antiproliferative activity against human PANC-1 cells measured after 48 hrs by MTT assay; type: functional, cell-based; details: PANC-1, 48 h; summary of the method: as §2
[5] = Antiproliferative activity against human BJ cells measured after 48 hrs by MTT assay; type: toxicity, cell-based; details: BJ cells; summary of the method: as §2
[6] = system: HCT-116; assay: Downregulation of ND4 protein level in human HCT-116 cells at upto 4 uM incubated for 48 hrs by Western blot analysis; type: functional, cell-based
[7] = system: HCT-116; assay: Downregulation of ND6 protein level in human HCT-116 cells at upto 4 uM incubated for 48 hrs by Western blot analysis; type: functional, cell-based
[8] = system: HCT-116; assay: Downregulation of COX3 protein level in human HCT-116 cells at upto 4 uM incubated for 48 hrs by Western blot analysis; type: functional, cell-based
[9] = system: HCT-116; assay: Downregulation of mitochondrial respiratory chain complex I level in human HCT-116 cells at upto 4 uM measured after 48 hrs by Western blot analysis; type: functional, cell-based
[10] = system: Cell membrane; assay: Induction of mitochondrial membrane potential depolarization in human HCT-116 cells assessed as […] in TMRE fluorescence incubated for 48 hrs by TMRE staining based analysis; type: cell membranes; details: dose <= 4.0 µM
[11] = system: HCT-116; assay: Induction of mitochondrial dysfunction in human HCT-116 cells assessed as decrease in ATP production at upto 4 uM incubated for 3 hrs by Seahorse XFe24 analyzer; type: functional, cell-based
Summary of the method: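 Seahorse Mito-stress and glycolysis stress tests on HCT116 cells treated with ligand for 3 h. Oxygen consumption rate and extracellular acidification rate recorded.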

[12] = system: HCT-116; assay: Induction of ROS production in human HCT-116 cells assessed as upregulation of ROS level at upto 4 uM measured after 48 hrs in presence of MitoTEMPO by mito-sox staining based analysis; type: functional, cell-based
[13] = system: HCT-116; assay: Induction of DNA damage in human HCT-116 assessed as increase in tail length at upto 4 uM incubated for 72 hrs in presence of MitoTEMPO by comet assay; type: functional, cell-based
[14] = system: Quadruplex DNA; assay: Binding affinity to mito 0.5-16 G4 DNA (unknown origin) assessed as increase in fluorescence intensity by fluorescence spectrophotometric analysis; type: nucleic-acid assay
Summary of the method: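 Oligonucleotides were pre-annealed at 95 °C for 10 min, then cooled slowly. Ligand (5 uM) was mixed with 20 uM DNA in buffer. Emission was collected over 550–800 nm, and enhancement was taken at 650 nm as F/F0.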

[15] = system: DNA; assay: Binding affinity to HP19 DNA (non-G4 DNA) (unknown origin) assessed as increase in CD signal at 5 uM by circular dichroism spectroscopic analysis; type: nucleic-acid assay
[16] = system: DNA; assay: Binding affinity to SS19 DNA (non-G4 DNA) (unknown origin) assessed as increase in CD signal at 5 uM by circular dichroism spectroscopic analysis; type: nucleic-acid assay
[17] = system: Quadruplex DNA; assay: Binding affinity to Mito 29 G4 DNA (unknown origin) assessed as change in melting temperature at 5 uM by circular dichroism spectroscopic analysis; type: nucleic-acid assay
[18] = system: Quadruplex DNA; assay: Binding affinity to Mito 0.5-16 G4 DNA (unknown origin) assessed as change in melting temperature at 5 uM by circular dichroism spectroscopic analysis; type: nucleic-acid assay
[19] = Drug localization in mitochondria of human HCT-116 cells at upto 4 uM incubated for 1 hrs by mito-tracker deep red staining based live cell imaging analysis; type: ADME; details: hct-116, 1 h
[20] = Drug localization in human HCT-116 cells by measuring red foci at 4 uM incubated for 1 hr in presence of RNA by hoechst33342 staining based analysis; type: ADME, cell-based; details: hct-116, 1 h
Summary of the method: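 Live HCT116 cells loaded with ligand 4 uM for 1 h and Hoechst33342 1 uM for 30 min, then fixed. Fixed cells digested with 200 units DNase I or RNase A for 3 h. Red foci imaged by confocal microscopy in 100 cells. Mean ± SEM, t test.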

[21] = Drug localization in human HCT-116 cells by measuring red foci at 4 uM incubated for 1 hr in presence of MitoPDS by hoechst33342 staining based analysis; type: ADME, cell-based; details: hct-116, 1 h
Summary of the method: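 Pretreatment of live HCT116 cells: FCCP 1 uM for 20 min, cyclosporin A 1 uM for 24 h, DMOG 100 uM for 24 h, or MitoPDS at several concentrations for 3 h (applied after dye loading). Cells loaded with ligand 4 uM (excitation 488 nm) for 1 h and Hoechst33342 1 uM for 30 min. Red foci counted by confocal imaging in 100 cells. Mean ± SEM, t test.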

[22] = system: HCT-116; assay: Downregulation of lamin B1 level in human HCT-116 cells measured after 72 hrs by immunofluorescence analysis; type: functional, cell-based; details: dose <= 4.0 µM
Summary of the method: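 HCT116 cells treated with ligand at 0-4 uM for 72 h. Lamin B1 and Ki67 imaged by immunofluorescence (excitation 635 nm), or lamin B1 probed on Western blot with β-actin as loading control.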

[23] = system: HCT-116; assay: Upregulation of p21 level in human HCT-116 cells at upto 4 uM measured after 72 hrs by Western blot analysis; type: functional, cell-based
Summary of the method: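 HCT116 cells exposed to the ligand at 0–4 µM for 72 h. Lysates were immunoblotted for p21 together with Lamin B1, p53, p16 and γ-H2A.x, with β-actin as the loading reference.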

[24] = system: HCT-116; assay: Antitumor activity against human HCT-116 cells xenografted in Balb/c nude mouse model assessed as reduction in tumor weight at 5 mg/kg, iv administered every two days for 16 days relative to control; type: functional; parameters: scale not given: the % may be the effect or the level left; details: time 16 day
Summary of the method: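 Male Balb/c nude mice carrying HCT116 xenografts, 6 per group. Dosing was intravenous every two days at 5 mg/kg, with a PBS-injected control group. Body weight and tumour growth were tracked. Tumours were excised and weighed after 16 days.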

[25] = Toxicity in BALB/c nude mouse assessed as change in lymphocyte count at 5 mg/kg, iv administered every two days for 16 days; type: organism-based; details: in vivo, 384 h, time 16 day
Summary of the method: (§3)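 HCT116 xenograft-bearing male Balb/c nude mice (6/group) dosed iv at 5 mg/kg every two days or with PBS. Whole blood collected at sacrifice on day 16 for hematology parameters.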

[26] = Toxicity in BALB/c nude mouse assessed as change in red blood cell count at 5 mg/kg, iv administered every two days for 16 days; type: organism-based; details: in vivo, 384 h, time 16 day; summary of the method: as §3
[27] = Toxicity in BALB/c nude mouse assessed as change in hemoglobin level at 5 mg/kg, iv administered every two days for 16 days; type: organism-based; details: in vivo, 384 h, time 16 day; summary of the method: as §3
[28] = Toxicity in BALB/c nude mouse assessed as change in mean red blood cell hemoglobin content at 5 mg/kg, iv administered every two days for 16 days; type: organism-based; details: in vivo, 384 h, time 16 day; summary of the method: as §3
[29] = Drug localization in human HCT-116 cells overexpressing twinkle helicase by measuring red foci at 4 uM incubated for 1 hr by hoechst33342 staining based analysis; type: ADME, cell-based; details: hct-116, 1 h

For `C(=C\c1ccc2ccccc2[n+]1CCCCCCCC[n+]1c(/C=C/c2ccc(N3CCCCC3)cc2)ccc2ccccc21)/c1ccc(N2CCCCC2)cc1.[I-].[I-]`, the Kd [1] was 0.29 µM, the Kd [2] was greater than 2 µM and the IC50 [3] was 23.5 µM. For the same molecule, the IC50 [4] was 24.8 µM, the IC50 at 48 h [5] was greater than 40 µM and the Activity [6] was “Active”. For the same molecule, the Activity [7] was “Active”, the Activity [8] was “Active” and the Activity [9] was “Active”. The Activity [10] was “Dose-Dependent Effect”, the Activity [11] was “Active” and the Activity [12] was “inactive”. For the same molecule, the Activity [13] was “inactive”, the Activity [14] was “Active” and the Activity [15] was “inactive”. The Activity [16] was “inactive”, the ΔTm [17] was 3.6 °C and the ΔTm [18] was 16.5 °C. The Drug uptake [19] was “Active”, the Drug uptake [20] was “Active” and the Drug uptake [21] was “Not Active”. For the same molecule, the Activity [22] was “Dose-Dependent Effect”, the Activity [23] was “Active” and the Activity [24] was 70%. For the same molecule, the Activity [25] was “Non-Toxic”, the Activity [26] was “Non-Toxic” and the Activity [27] was “Non-Toxic”. For the same molecule, the Activity [28] was “Non-Toxic” and the Drug uptake [29] was “Active”.
